Results: ChEMBL document CHEMBL1147762, “A new chemical tool for exploring the physiological function of the PDE2 isozyme” (Bioorg Med Chem Lett, 2006)
In brackets after ≈: the same amount, converted by molar mass.

Key:
[1] = molecular target: Phosphodiesterase 3 (Homo sapiens, UniProt Q14432+Q13370); assay: Inhibitory activity against PDE3 by scintillation proximity assay; assay type: protein assay
In short: (§1)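 Phosphodiesterase inhibition run as a scintillation proximity assay, with enzyme at a concentration in the linear range. Final substrate was 1 µM, below one-third of the enzyme K_M, so that IC50 approximates Ki. Values are means of n experiments with standard deviation.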

[2] = molecular target: 3',5'-cyclic-AMP phosphodiesterase 4A (Homo sapiens, UniProt P27815); assay: Inhibitory activity against PDE4A by scintillation proximity assay; in short: as §1
[3] = molecular target: 3',5'-cyclic-AMP phosphodiesterase 4C (Homo sapiens, UniProt Q08493); assay: Inhibitory activity against PDE4C by scintillation proximity assay
In short: (§2)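 Scintillation proximity assay for phosphodiesterase inhibition. Enzyme is used at a concentration within the linear range, and its KM was measured. Final substrate concentration is 1 µM, below one-third of KM, so IC50 approximates Ki. Results are means of n experiments with standard deviation.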

[4] = molecular target: High affinity cAMP-specific and IBMX-insensitive 3',5'-cyclic phosphodiesterase 8A (Homo sapiens, UniProt O60658); assay: Inhibitory activity against PDE8A by scintillation proximity assay; in short: as §2
[5] = molecular target: High affinity cGMP-specific 3',5'-cyclic phosphodiesterase 9A (Homo sapiens, UniProt O76083); assay: Inhibitory activity against PDE9 by scintillation proximity assay; in short: as §2
[6] = molecular target: Adenosine receptor A1 (Homo sapiens) (UniProt P30542); assay: Percentage binding to adenosine A1 receptor at 10 uM
[7] = molecular target: Adrenergic receptor alpha-1 (Homo sapiens) (UniProt P35348+P25100+P35368); assay: Percentage binding to adrenergic alpha-1 receptor at 10 uM; assay type: protein assay
[8] = molecular target: Beta-1 adrenergic receptor (Homo sapiens) (UniProt P08588); assay: Percentage binding to adrenergic beta-1 receptor at 10 uM
[9] = molecular target: Kappa-type opioid receptor (Homo sapiens) (UniProt P41145); assay: Percentage binding to opioid kappa at 10 uM
[10] = molecular target: 5-hydroxytryptamine receptor 2A (Homo sapiens) (UniProt P28223); assay: Percentage binding to serotonin 5HT2A at 10 uM
[11] = molecular target: 5-hydroxytryptamine receptor 2C (Homo sapiens) (UniProt P28335); assay: Percentage binding to serotonin 5HT2C at 10 uM
[12] = molecular target: Rho-associated protein kinase 2 (Homo sapiens) (UniProt O75116); assay: Inhibition of ROCK2 at 10 uM
[13] = molecular target: AMP-activated protein kinase, AMPK (Homo sapiens) (UniProt P54646+O43741+P54619+Q9UGJ0+Q9Y478+Q13131+Q9UGI9); assay: Inhibition of AMPK at 10 uM; assay type: protein-complex assay
[14] = molecular target: Casein kinase II (Homo sapiens) (UniProt P67870+P68400+P19784); assay: Inhibition of CK2 at 10 uM; assay type: protein-complex assay
[15] = molecular target: Phosphorylase kinase (Homo sapiens) (UniProt P15735+P46020+P46019+Q93100+Q16816); assay: Inhibition of PHK at 10 uM; assay type: protein-complex assay
[16] = molecular target: Tyrosine-protein kinase Lck (Homo sapiens) (UniProt P06239); assay: Inhibition of LCK at 10 uM
[17] = molecular target: B1 bradykinin receptor (Homo sapiens) (UniProt P46663); assay: Percentage binding to bradykinin B1 at 10 uM
[18] = molecular target: D(2) dopamine receptor (Homo sapiens) (UniProt P14416); assay: Percentage binding to dopamine D2 at 10 uM
[19] = molecular target: D(3) dopamine receptor (Homo sapiens) (UniProt P35462); assay: Percentage binding to dopamine D3 at 10 uM
[20] = Percentage binding to GABA at 10 uM
In short: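 Single-concentration screen within a panel of 54 receptors and ion channels, measuring binding or interaction at each target.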

[21] = molecular target: Glutamate receptor ionotropic AMPA (Homo sapiens) (UniProt P48058+P42263+P42262+P42261); assay: Percentage binding to AMPA at 10 uM; assay type: protein-complex assay
[22] = molecular target: Histamine H3 receptor (Homo sapiens) (UniProt Q9Y5N1); assay: Percentage binding to histamine H3 at 10 uM
[23] = molecular target: Melanocortin receptor 4 (Homo sapiens) (UniProt P32245); assay: Percentage binding to MCR4 at 10 uM
[24] = molecular target: Serotonin 3 (5-HT3) receptor (Homo sapiens) (UniProt P46098+A5X5Y0+O95264+Q70Z44+Q8WXA8); assay: Percentage binding to serotonin 5HT3 at 10 uM; assay type: protein-complex assay
[25] = molecular target: Sodium-dependent serotonin transporter (Homo sapiens) (UniProt P31645); assay: Activity against serotonin uptake at 10 uM
[26] = molecular target: Thyroid hormone receptor (Homo sapiens) (UniProt P10827+P10828); assay: Percentage binding to thyroid hormone receptor at 10 uM; assay type: protein-complex assay
[27] = molecular target: Vasopressin V1 receptor (Homo sapiens) (UniProt P37288+P47901); assay: Percentage binding to vasopressin V1 at 10 uM; assay type: protein assay
[28] = molecular target: Cyclooxygenase (Homo sapiens) (UniProt P35354+P23219); assay: Inhibition of COX at 10 uM; assay type: protein assay
[29] = molecular target: Sodium-dependent noradrenaline transporter (Homo sapiens) (UniProt P23975); assay: Activity against norepinephrine uptake at 10 uM
[30] = molecular target: Mitogen-activated protein kinase 12 (Homo sapiens) (UniProt P53778); assay: Inhibition of SAPK3 at 10 uM
[31] = molecular target: Ribosomal protein S6 kinase alpha-1 (Homo sapiens) (UniProt Q15418); assay: Inhibition of RSK1 at 10 uM
[32] = molecular target: Tyrosine-protein kinase CSK (Homo sapiens) (UniProt P41240); assay: Inhibition of CSK at 10 uM
[33] = molecular target: Casein kinase I (Homo sapiens) (UniProt Q9HCP0+P78368+P48730+P49674+P48729); assay: Inhibition of CK1 at 10 uM; assay type: protein assay
[34] = molecular target: Serine/threonine-protein kinase Nek2 (Homo sapiens) (UniProt P51955); assay: Inhibition of NEK2 at 10 uM
[35] = molecular target: Voltage-dependent N-type calcium channel subunit alpha-1B (Homo sapiens) (UniProt Q00975); assay: Percentage binding to Ca2+ channel N at 10 uM
[36] = Half life in rat liver microsome; assay type: ADME; settings: liver microsomes
[37] = Apical Caco-2 cell membrane permeability; assay type: ADME, cell-based; settings: human
[38] = test system: P-glycoprotein (human); assay: Basolateral cell permeability in MDCK with MDR transfectant overexpressing human p-glycoprotein; assay type: ADME, cell-based; settings: MDCK-MDR1
[39] = Turbidimetric solubility at pH 7; assay type: ADME, organism-based, Homo sapiens
[40] = Volume of distribution in rat; assay type: ADME, organism-based; settings: Sprague-Dawley, in vivo, read-out: Vdss
[41] = Half life in rat; assay type: ADME, organism-based; settings: Sprague-Dawley, in vivo
In short: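 Sprague–Dawley rats were dosed intravenously at 1 mg/kg in EtOH:PEG 400:H2O (1:4:5) and orally at 30 mg/kg in 0.5% methylcellulose.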

[42] = Oral bioavailability in rat; assay type: ADME, organism-based; settings: Sprague-Dawley, in vivo
In short: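 Sprague–Dawley rats were dosed intravenously at 1 mg/kg in EtOH:PEG 400:H2O (1:4:5) and orally at 30 mg/kg in 0.5% methylcellulose. Plasma was sampled at 0.083, 0.25, 0.5, 1, 2, 4, 6 and 8 h after dosing and analysed.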

D(3) dopamine receptor (Homo sapiens), sequence (P35462 whole entry): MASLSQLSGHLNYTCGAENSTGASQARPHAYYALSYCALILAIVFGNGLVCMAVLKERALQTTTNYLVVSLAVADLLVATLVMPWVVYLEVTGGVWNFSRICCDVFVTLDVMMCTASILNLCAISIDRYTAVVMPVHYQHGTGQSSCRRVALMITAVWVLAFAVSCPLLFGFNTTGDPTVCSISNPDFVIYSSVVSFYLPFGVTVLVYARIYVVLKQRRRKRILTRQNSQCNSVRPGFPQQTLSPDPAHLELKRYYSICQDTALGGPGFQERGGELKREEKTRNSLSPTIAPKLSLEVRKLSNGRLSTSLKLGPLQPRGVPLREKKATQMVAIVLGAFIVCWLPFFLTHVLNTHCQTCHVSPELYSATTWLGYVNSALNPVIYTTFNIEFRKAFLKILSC
5-hydroxytryptamine receptor 2C (Homo sapiens), sequence (P28335 whole entry): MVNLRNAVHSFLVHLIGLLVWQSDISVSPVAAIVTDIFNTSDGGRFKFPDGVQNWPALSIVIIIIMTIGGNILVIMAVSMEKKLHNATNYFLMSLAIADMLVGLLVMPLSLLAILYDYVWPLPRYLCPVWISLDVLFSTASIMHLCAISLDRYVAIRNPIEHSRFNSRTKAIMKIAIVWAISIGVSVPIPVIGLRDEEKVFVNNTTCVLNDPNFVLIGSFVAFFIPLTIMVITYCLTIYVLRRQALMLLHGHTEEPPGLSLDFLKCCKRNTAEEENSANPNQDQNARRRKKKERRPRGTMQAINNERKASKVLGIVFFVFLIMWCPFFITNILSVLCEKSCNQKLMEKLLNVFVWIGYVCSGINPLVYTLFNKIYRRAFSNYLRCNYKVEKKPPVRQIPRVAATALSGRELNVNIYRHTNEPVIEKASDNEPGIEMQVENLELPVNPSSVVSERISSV
Tyrosine-protein kinase CSK (Homo sapiens), sequence (P41240 2-450 limits assumed): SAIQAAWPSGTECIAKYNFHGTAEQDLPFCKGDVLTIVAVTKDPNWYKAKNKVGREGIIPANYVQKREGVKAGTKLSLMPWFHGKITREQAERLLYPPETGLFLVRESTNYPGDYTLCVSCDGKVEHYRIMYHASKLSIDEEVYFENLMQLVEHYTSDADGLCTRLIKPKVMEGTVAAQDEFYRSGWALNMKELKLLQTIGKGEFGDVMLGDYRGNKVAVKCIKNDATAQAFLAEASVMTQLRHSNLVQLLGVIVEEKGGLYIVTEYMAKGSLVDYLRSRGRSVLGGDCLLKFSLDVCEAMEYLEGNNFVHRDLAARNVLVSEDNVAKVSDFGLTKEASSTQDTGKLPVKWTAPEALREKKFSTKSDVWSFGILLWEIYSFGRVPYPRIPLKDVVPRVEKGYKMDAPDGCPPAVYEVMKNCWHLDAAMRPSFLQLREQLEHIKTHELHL
Vasopressin V1 receptor (Homo sapiens), sequence (P37288 whole entry, looked up): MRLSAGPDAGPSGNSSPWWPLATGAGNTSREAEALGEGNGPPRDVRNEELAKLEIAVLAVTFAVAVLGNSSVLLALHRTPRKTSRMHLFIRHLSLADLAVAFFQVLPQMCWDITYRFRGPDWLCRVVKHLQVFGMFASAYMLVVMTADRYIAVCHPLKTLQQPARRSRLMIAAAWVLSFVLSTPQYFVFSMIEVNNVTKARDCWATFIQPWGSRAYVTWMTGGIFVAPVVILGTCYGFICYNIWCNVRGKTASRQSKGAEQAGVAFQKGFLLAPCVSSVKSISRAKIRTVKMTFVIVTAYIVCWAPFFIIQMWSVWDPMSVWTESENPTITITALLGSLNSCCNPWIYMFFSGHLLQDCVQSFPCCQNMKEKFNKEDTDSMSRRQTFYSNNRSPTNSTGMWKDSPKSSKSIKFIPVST
Vasopressin V1 receptor (Homo sapiens), sequence (P47901 whole entry, looked up): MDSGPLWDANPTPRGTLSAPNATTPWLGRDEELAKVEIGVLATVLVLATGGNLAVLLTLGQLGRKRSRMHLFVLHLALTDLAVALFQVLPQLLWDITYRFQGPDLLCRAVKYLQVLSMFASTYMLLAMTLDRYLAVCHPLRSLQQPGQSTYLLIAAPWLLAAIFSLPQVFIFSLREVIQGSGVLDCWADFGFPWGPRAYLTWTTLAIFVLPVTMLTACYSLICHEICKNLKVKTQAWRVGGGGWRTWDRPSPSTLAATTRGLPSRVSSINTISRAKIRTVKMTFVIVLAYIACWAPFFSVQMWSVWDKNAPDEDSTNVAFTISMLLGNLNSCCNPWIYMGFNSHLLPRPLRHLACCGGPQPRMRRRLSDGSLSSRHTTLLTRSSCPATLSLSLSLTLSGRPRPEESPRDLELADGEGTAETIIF
Histamine H3 receptor (Homo sapiens), sequence (Q9Y5N1 whole entry): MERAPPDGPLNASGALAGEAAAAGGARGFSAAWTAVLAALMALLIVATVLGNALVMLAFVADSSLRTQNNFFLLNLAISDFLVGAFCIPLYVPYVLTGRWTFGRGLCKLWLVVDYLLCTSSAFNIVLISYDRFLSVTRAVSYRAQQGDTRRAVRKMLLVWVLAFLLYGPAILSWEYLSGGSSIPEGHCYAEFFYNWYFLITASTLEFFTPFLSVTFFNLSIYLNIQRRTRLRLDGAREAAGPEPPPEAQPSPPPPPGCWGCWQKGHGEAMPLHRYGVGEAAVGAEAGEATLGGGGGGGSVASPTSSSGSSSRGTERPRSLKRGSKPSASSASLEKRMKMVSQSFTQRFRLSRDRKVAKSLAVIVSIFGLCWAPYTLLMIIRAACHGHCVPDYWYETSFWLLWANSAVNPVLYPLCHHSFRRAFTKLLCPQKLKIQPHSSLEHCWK
5-hydroxytryptamine receptor 2A (Homo sapiens), sequence (P28223 whole entry): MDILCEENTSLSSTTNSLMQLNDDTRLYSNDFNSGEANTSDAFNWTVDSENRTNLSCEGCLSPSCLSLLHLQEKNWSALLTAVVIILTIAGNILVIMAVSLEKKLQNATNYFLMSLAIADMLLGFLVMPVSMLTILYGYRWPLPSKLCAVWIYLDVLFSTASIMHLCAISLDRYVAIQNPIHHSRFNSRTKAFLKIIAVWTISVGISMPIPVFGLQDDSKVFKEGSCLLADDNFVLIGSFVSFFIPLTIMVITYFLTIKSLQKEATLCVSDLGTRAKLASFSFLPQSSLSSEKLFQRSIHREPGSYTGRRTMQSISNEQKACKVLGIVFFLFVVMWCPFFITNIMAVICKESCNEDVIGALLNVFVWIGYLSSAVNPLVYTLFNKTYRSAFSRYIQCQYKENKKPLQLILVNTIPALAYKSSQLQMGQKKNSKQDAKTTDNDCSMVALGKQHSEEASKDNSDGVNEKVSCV
3',5'-cyclic-AMP phosphodiesterase 4A, sequence (P27815 whole entry): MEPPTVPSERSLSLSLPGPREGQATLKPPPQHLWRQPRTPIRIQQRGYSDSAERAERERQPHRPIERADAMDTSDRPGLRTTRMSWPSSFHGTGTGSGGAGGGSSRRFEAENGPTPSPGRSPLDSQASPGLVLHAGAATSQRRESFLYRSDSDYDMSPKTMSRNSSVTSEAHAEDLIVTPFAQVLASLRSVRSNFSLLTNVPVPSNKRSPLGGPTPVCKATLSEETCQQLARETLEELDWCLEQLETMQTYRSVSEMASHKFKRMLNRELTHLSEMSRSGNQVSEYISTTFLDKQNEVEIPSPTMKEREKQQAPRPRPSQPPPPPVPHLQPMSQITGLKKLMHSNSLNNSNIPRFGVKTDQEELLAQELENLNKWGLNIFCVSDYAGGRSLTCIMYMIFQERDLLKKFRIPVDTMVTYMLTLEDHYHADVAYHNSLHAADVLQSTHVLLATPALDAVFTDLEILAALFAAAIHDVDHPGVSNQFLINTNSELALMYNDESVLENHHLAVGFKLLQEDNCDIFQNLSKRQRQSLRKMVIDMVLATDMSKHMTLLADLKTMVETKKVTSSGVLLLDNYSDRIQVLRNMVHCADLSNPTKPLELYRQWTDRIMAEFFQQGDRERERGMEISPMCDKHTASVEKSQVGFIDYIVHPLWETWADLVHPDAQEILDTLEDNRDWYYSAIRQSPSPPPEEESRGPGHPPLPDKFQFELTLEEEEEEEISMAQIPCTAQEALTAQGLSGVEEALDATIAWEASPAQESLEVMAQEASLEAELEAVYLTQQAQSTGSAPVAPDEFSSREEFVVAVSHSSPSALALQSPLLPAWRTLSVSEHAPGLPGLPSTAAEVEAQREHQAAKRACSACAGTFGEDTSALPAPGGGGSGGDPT
Melanocortin receptor 4 (Homo sapiens), sequence (P32245 whole entry): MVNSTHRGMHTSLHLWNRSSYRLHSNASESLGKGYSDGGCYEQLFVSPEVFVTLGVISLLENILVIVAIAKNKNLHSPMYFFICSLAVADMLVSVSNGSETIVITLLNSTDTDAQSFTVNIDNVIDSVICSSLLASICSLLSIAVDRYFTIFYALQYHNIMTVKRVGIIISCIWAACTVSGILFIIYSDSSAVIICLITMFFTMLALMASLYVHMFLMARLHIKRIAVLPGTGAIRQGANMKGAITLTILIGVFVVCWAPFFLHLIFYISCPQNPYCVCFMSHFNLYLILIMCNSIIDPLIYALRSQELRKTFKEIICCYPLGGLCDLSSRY
Mitogen-activated protein kinase 12 (Homo sapiens), sequence (P53778 whole entry): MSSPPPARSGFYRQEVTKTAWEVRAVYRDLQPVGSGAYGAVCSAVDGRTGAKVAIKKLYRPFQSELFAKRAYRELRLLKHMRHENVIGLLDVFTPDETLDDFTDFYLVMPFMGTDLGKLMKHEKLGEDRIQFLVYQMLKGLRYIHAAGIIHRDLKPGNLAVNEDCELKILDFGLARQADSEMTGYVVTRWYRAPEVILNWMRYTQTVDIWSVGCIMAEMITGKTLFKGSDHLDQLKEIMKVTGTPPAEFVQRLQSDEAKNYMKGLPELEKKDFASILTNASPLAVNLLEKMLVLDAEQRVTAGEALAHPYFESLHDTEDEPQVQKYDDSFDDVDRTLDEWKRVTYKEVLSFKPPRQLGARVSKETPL

- IC50 [1]: > 16 µM
- IC50 [2]: > 16 µM
- IC50 [3]: > 16 µM
- IC50 [4]: > 16 µM
- IC50 [5]: > 16 µM
- Activity [6]: 16%
- Activity [7]: 0%
- Activity [8]: 15%
- Activity [9]: 0%
- Activity [10]: 15%
- Activity [11]: 0%
- inhibition [12]: 20%
- inhibition [13]: 8%
- inhibition [14]: 32%
- inhibition [15]: 0%
- inhibition [16]: 5%
- Activity [17]: 0%
- Activity [18]: 12%
- Activity [19]: 0%
- Activity [20]: 3%
- Activity [21]: 20%
- Activity [22]: 0%
- Activity [23]: 12%
- Activity [24]: 0%
- Activity [25]: 0%
- Activity [26]: 0%
- Activity [27]: 5%
- inhibition [28]: 0%
- Activity [29]: 12%
- inhibition [30]: 7%
- inhibition [31]: 1%
- inhibition [32]: 5%
- inhibition [33]: 10%
- inhibition [34]: 0%
- Activity [35]: 0%
- half-life [36]: 1.38 h
- Papp [37]: 5 ×10⁻⁶ cm/s
- Papp [38]: 4.6 ×10⁻⁶ cm/s
- solubility kinetic [39]: 55 µg/mL (≈ 175 µM)
- Vd [40]: 0.1 L/kg
- half-life [41]: 1.6 h
- bioavailability [42]: 41%
SMILES: CN1C(=O)C(C(=O)Nc2nncs2)c2cc3occc3cc21 (configuration not stated)
